# Reference: ChEMBL document CHEMBL1124294, “Nonsteroidal antiandrogens. Synthesis and structure-activity relationships of 3-substituted derivatives of 2-hydroxypropionanilides” (1988)
# The source made the active and inactive calls. The rule behind the calls is not given here.
# Columns and labels:
# Rattus norvegicus [1] = organism: Rattus norvegicus; assay: Effective dose required to inhibit 50 percent of androgen hormone activity in intact rat; format: functional
# In short: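 Rats dosed with vehicle 0.5% polysorbate. Killed 24 h after the last dose; seminal vesicles dissected, blotted and weighed. Percent inhibition uses a cumulative castrate control group as the 100% effect. ED50 taken from dose-response curves.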
# Rattus norvegicus [2] = organism: Rattus norvegicus; assay: Agonist activity indicated by a statistically significant increase in ventral prostate gland weight compared, to control animals; NA means no statistically significant increase in ventral prostate weight compared to controls.; format: functional, organism-based
# In short: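 Male rats castrated at 24 days of age, groups of five. Killed 24 h after the final dose. Seminal vesicles and ventral prostate dissected, cleaned and weighed. Value is ventral prostate weight in mg, compared with castrated vehicle controls for statistical significance.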
# Rattus norvegicus [3] = assay: Percent inhibition of androgen hormone in rat at 50 mg/kg; format: functional
# In short: (§1)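 Rats dosed with vehicle 0.5% polysorbate. Killed 24 h after the last dose; seminal vesicles dissected, blotted and weighed. […] Percent inhibition uses a cumulative castrate control group as the 100% effect. ED50 taken from dose-response curves.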
# Rattus norvegicus [4] = assay: Effect of compound on LH level on 14-day dosing in intact rats; format: functional
# Rattus norvegicus [5] = assay: Effect of compound on LH level on 14-day dosing in intact rats 25 mg/kg; format: functional
# Rattus norvegicus [6] = assay: Effect of compound on testosterone hormone level on 14-day dosing in intact rats; format: functional
# Rattus norvegicus [7] = assay: Effect of compound on testosterone hormone level on 14-day dosing in intact rats at 25 mg/kg.; format: functional
# Rattus norvegicus [8] = assay: Effect of compound on LH level on 14-day dosing in intact rats; No statistically significant difference from control; format: functional, organism-based
# Rattus norvegicus [9] = assay: Effect of compound on testosterone hormone level on 14-day dosing in intact rats; No statistically significant difference from controls; format: functional, organism-based
# Rattus norvegicus [10] = assay: Percent inhibition of androgen hormone activity in rat at 50 mg/kg; format: functional; in short: as §1
# Rattus norvegicus [11] = assay: Percent inhibition of androgen hormone in rat at 25 mg/kg; format: functional; in short: as §1
compound,measurement,setting,value
CC(O)(CSc1ccc(F)cc1)C(=O)Nc1ccc(C#N)c(C(F)(F)F)c1 (centres undefined),ED50,Rattus norvegicus [1],0.5 mg/kg
same,Weight,Rattus norvegicus [2],Not significant
CC(O)(CSc1ccccc1)C(=O)Nc1ccc(Cl)c([N+](=O)[O-])c1 (centres undefined),inhibition in vivo at 50 mg/kg,Rattus norvegicus [3],36%
same,Weight,Rattus norvegicus [2],Not significant
CC(C)C(=O)Nc1ccc([N+](=O)[O-])c(C(F)(F)F)c1 [FLUTAMIDE],ED50,Rattus norvegicus [1],2 mg/kg
same,LH,Rattus norvegicus [4],<0.01 ng/mL
same,LH,Rattus norvegicus [5],9 ng/mL
same,Testosterone,Rattus norvegicus [6],<0.01 ng/mL
same,Testosterone,Rattus norvegicus [7],7.61 ng/mL
same,Weight,Rattus norvegicus [2],inactive
CC(O)(CS(=O)(=O)c1ccc(F)cc1)C(=O)Nc1ccc([N+](=O)[O-])c(C(F)(F)F)c1 (centres undefined),ED50,Rattus norvegicus [1],0.4 mg/kg
CC(O)(CS(=O)(=O)c1ccc(F)cc1)C(=O)Nc1ccc(C#N)c(C(F)(F)F)c1 (centres undefined) [BICALUTAMIDE],ED50,Rattus norvegicus [1],0.5 mg/kg
same,LH,Rattus norvegicus [5],1.04 ng/mL
same,LH,Rattus norvegicus [8],inactive
same,Testosterone,Rattus norvegicus [7],3.97 ng/mL
same,Testosterone,Rattus norvegicus [9],inactive
same,Weight,Rattus norvegicus [2],inactive
CC(O)(CSc1ccccc1)C(=O)Nc1ccc([N+](=O)[O-])cc1 (centres undefined),inhibition in vivo at 50 mg/kg,Rattus norvegicus [10],11%
CC(O)(CSc1ccccc1)C(=O)Nc1ccc(Cl)c(Cl)c1 (centres undefined),inhibition in vivo at 25 mg/kg,Rattus norvegicus [11],44%
